Reference: ChEMBL document CHEMBL1159310, “Indole and beta-carboline alkaloids from Geissospermum sericeum” (J Nat Prod, 2002)

Key:
[1] = test system: Plasmodium falciparum; assay: Antiplasmodial activity against chloroquine-sensitive Plasmodium falciparum T9-96; format: functional, organism-based
[2] = test system: Plasmodium falciparum; assay: Antiplasmodial activity against chloroquine-resistant Plasmodium falciparum K1; format: functional, organism-based
[3] = test system: KB; assay: Cytotoxicity against human KB cells after 48 hrs by MTT assay; format: cell-based
How it was run: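 Human KB cells (0.5 × 10^6 viable cells/mL in RPMI 1640 with 20% FCS) added to compound diluted in RPMI 1640 from […] DMSO stocks; 48 h at 37 °C. MTT (5 mg/mL) added for 15 min, supernatant discarded, cells solubilised in DMSO plus Sørensen's glycine buffer pH 10.5; OD read at 570 nm; IC50 by curve fitting.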

[4] = test system: Plasmodium falciparum; assay: Selectivity for Plasmodium falciparum K1 to Plasmodium falciparum T9-96 as IC50 ratio; format: functional

SMILES | IC50 [1] | IC50 [2] | IC50 [3] | Ratio IC50 [4]
CC[C@@H]1CN2CC[C@]34c5ccccc5N[C@H]3[C@@H](CO)[C@H]1C[C@H]24 [GEISSOSCHIZOLINE] | > 40 µM | > 40 µM | > 40 µM | 
CCN(CC)CCCC(C)Nc1ccnc2cc(Cl)ccc12 (centres undefined) [CHLOROQUINE] |  |  | 20.4 µM | 
CCc1ccc2c3[nH]c4ccccc4c3cc[n+]2c1.[Cl-] [FLAVOPEREIRINE] | 1.83 µM | 11.5 µM | 10.7 µM | 6.3
CC[C@@H]1C[N+]2([O-])CC[C@]34c5ccccc5N[C@H]3[C@@H](CO)[C@H]1C[C@@H]42 (some centres undefined) | > 40 µM | > 40 µM | > 40 µM | 
CC[C@@H]1CN2CC[C@@]34C(=Nc5ccccc53)[C@@H](CO)[C@H]1C[C@H]24 | 35.4 µM | 27.3 µM | > 40 µM | 
